NPY-Y2 antag: antagonists of human neuropeptide Y receptor Y2. NPY-Y2 expressing cells, antagonist mode. 140,000 tested, 0.99% active. P49146. inhibition, % at 2.7 µM. AID 793; in the data active = inhibition above about 17%;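 note: 0% = vehicle with agonist challenge and 100% = reference antagonist with challenge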
NPY1 pot ag: human NPY-Y1 potentiation or agonism, primary screen | P25929 | NPY-Y1 expressing cells, potentiator/agonist activation | activation, % at 3.6 µM | 220,000 tested, 0.37% active | AID 1304; in the data active = activation above about 33%, passing the limit was not always enough;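 note: cells stimulated with NPY at EC10 then isoproterenol at EC100; 0% = low agonist plus stimulus and 100% = saturating agonist plus stimulus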
Target sequence (P25929 whole entry, looked up): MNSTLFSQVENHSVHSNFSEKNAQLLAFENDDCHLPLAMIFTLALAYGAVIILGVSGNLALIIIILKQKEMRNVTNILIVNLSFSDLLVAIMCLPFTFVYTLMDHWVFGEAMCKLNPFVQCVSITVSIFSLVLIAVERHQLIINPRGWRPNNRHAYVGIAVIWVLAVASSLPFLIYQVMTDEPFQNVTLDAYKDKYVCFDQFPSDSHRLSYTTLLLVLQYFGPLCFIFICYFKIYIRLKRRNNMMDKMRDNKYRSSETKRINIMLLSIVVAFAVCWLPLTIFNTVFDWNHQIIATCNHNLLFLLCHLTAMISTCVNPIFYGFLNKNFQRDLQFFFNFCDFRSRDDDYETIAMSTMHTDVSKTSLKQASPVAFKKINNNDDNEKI
NPY-Y1 antag: blocks the human neuropeptide Y Y1 receptor; HEK293-CNG Y1 cells, membrane potential fluorescence; NPY at EC95, then isoproterenol; 200,000 tested, 1% active; inhibition, % at 3.6 µM; P25929;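 active = inhibition above the campaign mean inhibition of all tested compounds plus 3 SD, cut at about 20% in these data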;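 note: 0% = DMSO wells given NPY plus isoproterenol and 100% = isoproterenol alone without NPY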
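Material: HEK293 Y1/CNG channel cell line; also added: NPY (25 nM), isoproterenol (1 µM), Ro 20-1724 (25 µM); doses: one concentration, 3.6 µM, in 0.4% DMSO; schedule: compound incubation 1 h at room temperature, readout 45 min post-stimulation; technique: membrane potential fluorescence; measure: fluorescence ratio normalized to % inhibition between controls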
NPY2 pot ag: human NPY-Y2 potentiation or agonism, primary screen | P49146 | 220,000 tested, 0.45% active | activation, % at 3.6 µM | cells expressing NPY-Y2, potentiator/agonist read-out; in the data active = activation above about 27%;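 note: cells stimulated with NPY near EC25 plus isoproterenol at EC100; 0% = vehicle plus submaximal agonist and 100% = vehicle plus saturating agonist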
NPY1 antag ctr: antagonizes human NPY-Y1, counter-screen to NPY-Y2 antagonists. inhibition, % at 3.6 µM. cell-based NPY-Y1 antagonism counterscreen. shares compounds with NPY-Y2 antag. 710 tested, 19% active; in the data active = inhibition above about 20%;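 note: cells challenged with NPY then isoproterenol with cAMP sensed through a CNG channel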
NPY-Y2 ant conf: human NPY-Y2 antagonism, confirmation. HEK293 NPY-Y2 CNG channel, membrane potential fluorescence. shares compounds with NPY-Y2 antag. inhibition, % at 2.8 µM. 710 tested, 32% active;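 active = mean inhibition of triplicate wells above the hit cutoff set in the primary screen, cut at about 17% in these data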;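 note: 0% = DMSO with NPY challenge and 100% = BIIE0246 high control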
* marks the source's active call; other numbers are inactive results; nt = no result given. Hits are enriched below; roughly 1.9% of the tested compounds scored in any of these assays.

SMILES | NPY-Y2 antag | NPY1 pot ag | NPY-Y1 antag | NPY2 pot ag | others
CC1OC(Nc2cccc3ccccc23)C(O)C(O)C1O (stereo not given) | 2 | -11 | 0 | 7
CCC(=O)N(CCc1ccc(S(N)(=O)=O)cc1)C1CC(=O)N(c2ccc(OC)cc2)C1=O (stereo not given) | nt | -5 | 6 | -2
CC(=O)/C=C1\N(C)c2ccc(C)cc2C1(C)C | nt | -10 | 5 | -12
COc1ccccc1N=Nc1nc(-c2ccccc2)c(-c2ccccc2)[nH]1 | -3 | 26 | -7 | 22
CC(C)COc1ccc(C(=O)OC2CC(C)(C)OCC2CN(C)C)cc1 (stereo not given) | 24* | -34 | 16 | -32 | NPY1 antag ctr=16;NPY-Y2 ant conf=30*
COc1ccc(/C=N/NC(=O)c2cccc(OC(F)(F)C(F)F)c2)cc1O | 17* | -25 | -1 | -12 | NPY1 antag ctr=3;NPY-Y2 ant conf=2
C#CCn1c(S(=O)(=O)Cc2ccc(C)cc2)nc(-c2ccccc2)c1-c1ccccc1 | 21* | -20 | 16 | -17 | NPY1 antag ctr=15;NPY-Y2 ant conf=11
COc1ccccc1Nc1nc2nonc2nc1N1CCCCC1C (stereo not given) | 19* | -10 | 6 | 1 | NPY1 antag ctr=17;NPY-Y2 ant conf=9
COc1ccc(N(C)S(=O)(=O)c2cccc(C(=O)Nc3nc4ccccc4[nH]3)c2)cc1 | nt | -7 | 10 | -12
CCC(c1nnnn1CCc1ccccc1)N(Cc1ccco1)Cc1cc2cc(C)cc(C)c2[nH]c1=O (stereo not given) | 17* | -21 | 20 | -20 | NPY1 antag ctr=8;NPY-Y2 ant conf=10
CCC(C)NC(=O)CCC(=O)Nc1ccc2nc(N3CC(C)CC(C)C3)cc(C)c2c1 (stereo not given) | nt | 6 | 9 | 4
Cc1cccc(/C(N)=N/OC(=O)COc2ccccc2Cl)c1 | 19* | -28 | 5 | 6 | NPY1 antag ctr=8;NPY-Y2 ant conf=15
CCn1c(/C=C/N(C(C)=O)c2ccccc2)[n+](CCCS(=O)(=O)[O-])c2cc(Cl)c(Cl)cc21 | nt | -13 | 1 | -6
COc1ccc(/C=C2\CCc3ccccc3C2=O)cc1Cn1nc(C)cc1C | 18* | 9 | 8 | -10 | NPY1 antag ctr=9;NPY-Y2 ant conf=4
CC(C)(C)c1ccc(/C=C/C(=O)N2CCc3ccccc3C2)cc1 | 10 | -47 | 8 | -36
CCN1c2ccccc2-c2nc3ccccc3n2C1c1ccco1 (stereo not given) | 19* | 4 | 12 | -4 | NPY1 antag ctr=16;NPY-Y2 ant conf=7
O=C(CSc1nnnn1-c1ccc(Cl)cc1)NC(=O)Nc1ccc2c(c1)OCCO2 | 20* | -5 | 17 | -3 | NPY1 antag ctr=15;NPY-Y2 ant conf=15
CCCc1nc(SCc2ccc(Cl)cc2Cl)n[nH]1 | 18* | -32 | 2 | -4 | NPY1 antag ctr=3;NPY-Y2 ant conf=7
CN(C)C(=O)CSc1nnc(-c2ccc(F)cc2)c2ccccc12 | nt | 9 | nt | -21
CCOC(=O)Cn1nc(C)c(NC(=O)c2ccc(Cl)c([N+](=O)[O-])c2)c1C | nt | -3 | -1 | 8
C=CCn1c(SCC(=O)N2CCc3ccccc3C2)nc2sc(C)c(C)c2c1=O | 19* | -12 | 7 | -4 | NPY1 antag ctr=10;NPY-Y2 ant conf=9
O=C(Nc1ccccc1-c1ccccc1)C(=O)Nc1ccccc1-c1ccccc1 | nt | 6 | nt | 8
COc1ccc(-c2noc(-c3ccccc3-c3ccccc3)n2)cc1OC | 18* | -61 | 12 | -25 | NPY1 antag ctr=6;NPY-Y2 ant conf=15
CCc1ccc(OCCOCC(O)CNC(C)(C)C)cc1 (stereo not given) | 4 | 6 | 0 | 11
Cc1occc1C(=O)NNC(=O)Nc1ccc([N+](=O)[O-])cc1 | nt | 6 | -1 | -10
SMILES | NPY-Y2 antag | NPY1 pot ag | NPY-Y1 antag | NPY2 pot ag | others
Cc1ccnc(NC(c2ccncc2)c2c(C)[nH]c3ccccc23)c1 (stereo not given) | 3 | -2 | 5 | -6
COc1ccc(Cc2nc(C(=O)Nc3ccccc3)cs2)cc1 | 18* | -18 | 14 | -12 | NPY1 antag ctr=7;NPY-Y2 ant conf=9
CCCCNc1cc(F)nc(N)n1 | nt | -4 | 4 | 14
CCCN(c1ccc(C(C)C)cc1)S(=O)(=O)c1c(C)noc1C | 28* | 0 | 22* | -5
O=C(CCCOc1ccccc1)N1CCN(c2ccccc2)CC1 | 12 | -16 | 8 | -20
COc1ccc(N2CCN(c3nc4c(c(=O)n(C)c(=O)n4C)n3Cc3ccccc3)CC2)cc1 | 3 | -10 | -11 | 18
CS(=O)(=O)NCC(c1ccco1)N1CCN(c2ccc(F)cc2)CC1 (stereo not given) | 2 | 27 | 8 | 8
O=C(O)c1ccc2c(c1)SC1=NS(=O)(=O)CCN12 | nt | 11 | nt | -13
CC(=O)c1ccc(N2Cc3ccccc3/C2=N\C(=O)Nc2ccc(Cl)cc2)cc1 | 24* | 15 | 6 | 6 | NPY1 antag ctr=109*;NPY-Y2 ant conf=151*
O=C(CSc1ncn(-c2ccccc2)n1)Nc1ccc2c(c1)OCCO2 | 18* | -24 | 5 | -3 | NPY1 antag ctr=27*;NPY-Y2 ant conf=24*
Cc1ccc(SCc2cc(-c3ccc(Cl)cc3)no2)cc1 | 19* | -11 | 6 | 5 | NPY1 antag ctr=13;NPY-Y2 ant conf=17
CCOC(=O)c1c(NC(=O)C2CCCCC2C(=O)O)sc2c1CCCCC2 (stereo not given) | nt | -19 | 3 | 22
O=S(=O)(Cc1cc(Oc2ccccc2)nc(-c2ccccc2)n1)c1ccccc1 | 21* | -11 | 22* | -14
CN(c1cccc(Cl)c1)S(=O)(=O)c1cccc(C(=O)Nc2nc3ccccc3[nH]2)c1 | 27* | -64 | 30* | -10
COc1ccc(S(=O)(=O)N2CCN(CCO)CC2)cc1-c1nnc2c3ccccc3c(C)nn12 | 10 | -3 | 0 | -2
CCCCC(CC)C(=O)NCC(C)NC(=O)C(CC)CCCC (stereo not given) | 24* | 1 | 7 | 6 | NPY1 antag ctr=17;NPY-Y2 ant conf=8
OC12CCCCC1C(c1ccc3c(c1)OCO3)N(Cc1ccccc1F)CC2 (stereo not given) | 18* | -35 | 4 | -7 | NPY1 antag ctr=17;NPY-Y2 ant conf=9
C(#Cc1ccccc1)C[N+]1(CC#Cc2cccc3ccccc23)CCCC1 | 18* | -19 | 19 | 1 | NPY1 antag ctr=6;NPY-Y2 ant conf=11
CCN(CC)S(=O)(=O)c1cc(C(=O)Oc2cccc(-c3cnc4ccccc4n3)c2)ccc1OC | 20* | -48 | 14 | 0 | NPY1 antag ctr=31*;NPY-Y2 ant conf=14
COc1ccc(OC)c(C2=Nn3c(nnc3C3CCCCC3)SC2)c1 | 4 | -34 | 4 | -5
Cn1c(-c2ccc3c(c2)OCO3)cnc1NCc1ccccc1Cl | nt | -7 | 12 | -2
Cc1ccc(S(=O)(=O)NC(=O)c2cc(C)n(-c3ccc(N(C)C)cc3)c2C)cc1 | 3 | -18 | -4 | 4
CC1=C(C(=O)OCc2ccc3c(c2)OCO3)C(c2ccc(F)cc2)NC(=O)N1 (stereo not given) | 24* | -1 | 8 | 0 | NPY1 antag ctr=6;NPY-Y2 ant conf=11
CCOC(=O)CSC1=C(C#N)C(c2ccco2)C(C(=O)Nc2cccc(C(F)(F)F)c2)=C(C)N1 (stereo not given) | 18* | -60 | 5 | -47 | NPY1 antag ctr=15;NPY-Y2 ant conf=19*
O=C(NCc1ccc2c(c1)OCO2)c1cc(-c2ccccc2Cl)on1 | 22* | -14 | 12 | -55 | NPY1 antag ctr=18;NPY-Y2 ant conf=13
O=C(NCc1ccccn1)c1cc(-c2ccc(Cl)cc2)nc2ccccc12 | 27* | -30 | 12 | 8 | NPY1 antag ctr=4;NPY-Y2 ant conf=4
CCC(=O)Nc1cccc(-c2nc3ccccc3o2)c1 | 2 | 20 | 9 | 4

Compound activity from PubChem BioAssay.
